From ChEMBL document CHEMBL4811317, “Inhibitory activities of anthraquinone and xanthone derivatives against transthyretin amyloidogenesis” (Bioorg Med Chem, 2021)
Converted amounts (≈) assume the structure as drawn. Each block holds one molecule with its values, some of them ahead of it. The source made the active and inactive calls. The rule behind the calls is not given here.

Experiments:
[1] = biological target: Transthyretin (Homo sapiens, UniProt P02766, V50M); test: Inhibition of acid-mediated aggregation of TTR V30M mutant (unknown origin) expressed in Escherichia coli pretreated for 30 mins at pH 7 followed by protein dilution in acetate buffer and further incubated for 96 hrs at pH 4.6 by thioflavin-T fluorescence assay
[2] = biological target: Transthyretin (Homo sapiens) (UniProt P02766); test: Binding affinity to TTR V30M mutant (unknown origin) expressed in Escherichia coli by isothermal titration calorimetry
[3] = Metabolic stability in Sprague-Dawley rat liver microsomes assessed as residual rate at 1 uM preincubated for 5 mins followed by NADPH addition and measured after 30 mins by LC-MS/MS analysis; assay type: ADME, Microsome; settings: time 35 min, read-out: Stabilty
Summary of the method: (§1)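 Rat liver microsomes 0.2 mg/mL with 1 μM compound, 1 mM EDTA, 0.1 M phosphate pH 7.4; 5 min preincubation, then 1 mM NADPH (final) added, 30 min at 37 °C, 60 rpm. Quenched in cold acetonitrile/internal standard, supernatant by LC-MS/MS against time zero. CLint scaled with 44.8 mg protein/g liver, 40.0 g liver/kg. At least two technical replicates.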

[4] = Metabolic stability in Sprague-Dawley rat liver microsomes assessed as residual rate at 1 uM measured after 30 mins by LC-MS/MS analysis; assay type: ADME, Microsome; settings: read-out: Stabilty
[5] = Aqueous solubility of the compound in pH 1.2 JP1 fluid measured after 4 hrs ny HPLC-UV analysis; assay type: physicochemical
Summary of the method: (§2)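 Test compound diluted from 10 mM DMSO stock 2:165 into JP 1st fluid (pH 1.2) or JP 2nd fluid (pH 6.8); mixed 4 h at 37 °C with rotation at 1000 rpm, then filtered through 0.45 μm PVDF by centrifugation. At least two technical replicates.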

[6] = Aqueous solubility of the compound in pH 6.8 JP2 fluid measured after 4 hrs by HPLC-UV analysis; assay type: physicochemical; summary of the method: as §2
[7] = Permeability of the compound at 10 uM measured after 4 hrs by PAMPA based LC-MS analysis; assay type: ADME; settings: read-out: permeability
Summary of the method: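 PAMPA on pre-coated plates: donor 10 μM compound in 5% DMSO/0.1 M phosphate pH 6.4, acceptor 5% DMSO/0.1 M phosphate pH 7.4; 4 h at 37 °C without agitation. Donor, acceptor and initial donor solutions quantified by LC-MS/MS; recovery above 90%. Antipyrine, metoprolol, sulfasalazine as references. At least two technical replicates.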

[8] = Intrinsic clearance in Sprague-Dawley rat liver microsomes at 1 uM preincubated for 5 mins followed by NADPH addition and measured after 30 mins by LC-MS/MS analysis; assay type: ADME, Microsome; settings: time 35 min, read-out: CLH; summary of the method: as §1
[9] = Protein binding in Sprague-Dawley rat plasma assessed as unbound fraction at 1 uM measured after 4 hrs by equilibrium dialysis assay; assay type: ADME, cell-free
Summary of the method: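 Rat plasma spiked at 1 μM, equilibrium dialysis (8K MWCO) against 0.1 M phosphate pH 7.4 for 4 h at 37 °C, 1000 rpm. Unbound fraction = buffer/plasma concentration ratio. At least two technical replicates.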

[10] = Cmax in Sprague-Dawley rat at 1 mg/kg, iv measured up to 8 hrs by LC-MS/MS analysis; assay type: ADME, organism-based; parameters: route intravenous, dose 1 mg/kg, time <=8; settings: in vivo
Summary of the method: (§3)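 Male Sprague Dawley rats (7 weeks old, n = 2) given compound in 10% DMSO/0.1 M phosphate pH 8.5, i.v. or p.o. Caudal-vein blood at 5 min (i.v.), 15, 30 min, 1, 2, 4, 8 h; plasma precipitated with acetonitrile/IS, LC-MS/MS. Non-compartmental analysis; bioavailability = AUC∞(p.o.)/AUC∞(i.v.).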

[11] = Elimination half life in Sprague-Dawley rat at 1 mg/kg, iv measured up to 8 hrs by LC-MS/MS analysis; assay type: ADME, organism-based; settings: in vivo, read-out: beta t1/2 (converted); summary of the method: as §3
[12] = AUC infinity in Sprague-Dawley rat at 1 mg/kg, iv measured up to 8 hrs by LC-MS/MS analysis; assay type: ADME, organism-based; parameters: route intravenous, dose 1 mg/kg, time <=8; settings: in vivo
[13] = Total clearance in Sprague-Dawley rat at 1 mg/kg, iv measured up to 8 hrs by LC-MS/MS analysis; assay type: ADME, organism-based; settings: in vivo; summary of the method: as §3
[14] = Volume of distribution at steady state in Sprague-Dawley rat at 1 mg/kg, iv measured up to 8 hrs by LC-MS/MS analysis; assay type: ADME, organism-based; settings: in vivo, read-out: Vdss; summary of the method: as §3
[15] = Bioavailability in Sprague-Dawley rat at 1 mg/kg, iv measured up to 8 hrs by LC-MS/MS analysis; assay type: ADME, organism-based; settings: in vivo; summary of the method: as §3
[16] = Cmax in Sprague-Dawley rat at 1 mg/kg, po measured up to 8 hrs by LC-MS/MS analysis; assay type: ADME, organism-based; parameters: route oral, dose 1 mg/kg, time <=8; settings: in vivo; summary of the method: as §3
[17] = Tmax in Sprague-Dawley rat at 1 mg/kg, po measured up to 8 hrs by LC-MS/MS analysis; assay type: ADME, organism-based; settings: in vivo; summary of the method: as §3
[18] = Elimination half life in Sprague-Dawley rat at 1 mg/kg, po measured up to 8 hrs by LC-MS/MS analysis; assay type: ADME, organism-based; settings: in vivo, read-out: beta t1/2 (converted); summary of the method: as §3
[19] = AUC infinity in Sprague-Dawley rat at 1 mg/kg, po measured up to 8 hrs by LC-MS/MS analysis; assay type: ADME, organism-based; parameters: route oral, dose 1 mg/kg, time <=8; settings: in vivo
[20] = Cmax in Sprague-Dawley rat at 0.1 mg/kg, iv measured up to 8 hrs by LC-MS/MS analysis; assay type: ADME, organism-based; parameters: route intravenous, dose 0.1 mg/kg, time <=8; settings: in vivo; summary of the method: as §3
[21] = Elimination half life in Sprague-Dawley rat at 0.1 mg/kg, iv measured up to 8 hrs by LC-MS/MS analysis; assay type: ADME, organism-based; settings: in vivo, read-out: beta t1/2 (converted); summary of the method: as §3
[22] = AUC infinity in Sprague-Dawley rat at 0.1 mg/kg, iv measured up to 8 hrs by LC-MS/MS analysis; assay type: ADME, organism-based; parameters: route intravenous, dose 0.1 mg/kg, time <=8; settings: in vivo
[23] = Total clearance in Sprague-Dawley rat at 0.1 mg/kg, iv measured up to 8 hrs by LC-MS/MS analysis; assay type: ADME, organism-based; settings: in vivo; summary of the method: as §3
[24] = Volume of distribution at steady state in Sprague-Dawley rat at 0.1 mg/kg, iv measured up to 8 hrs by LC-MS/MS analysis; assay type: ADME, organism-based; settings: in vivo, read-out: Vdss; summary of the method: as §3
[25] = AUC (0 to 8 hrs) in Sprague-Dawley rat at 0.1 mg/kg, iv measured up to 8 hrs by LC-MS/MS analysis; assay type: ADME, organism-based; parameters: route intravenous, dose 0.1 mg/kg, time <=8; settings: in vivo
[26] = Bioavailability in Sprague-Dawley rat at 0.1 mg/kg, iv measured up to 8 hrs by LC-MS/MS analysis; assay type: ADME, organism-based; settings: in vivo; summary of the method: as §3
[27] = Cmax in Sprague-Dawley rat at 0.1 mg/kg, po measured up to 8 hrs by LC-MS/MS analysis; assay type: ADME, organism-based; parameters: route oral, dose 0.1 mg/kg, time <=8; settings: in vivo; summary of the method: as §3
[28] = Tmax in Sprague-Dawley rat at 0.1 mg/kg, po measured up to 8 hrs by LC-MS/MS analysis; assay type: ADME, organism-based; settings: in vivo; summary of the method: as §3
[29] = AUC (0 to 8 hrs) in Sprague-Dawley rat at 0.1 mg/kg, po measured up to 8 hrs by LC-MS/MS analysis; assay type: ADME, organism-based; parameters: route oral, dose 0.1 mg/kg, time <=8; settings: in vivo

IC50 [1]: > 100 µM
Compound: COc1cc(O)c2c(c1)C(=O)c1cc(C)cc(O)c1C2=O [PHYSCION]

IC50 [1]: 12 µM
Compound: O=C1c2ccc(O)cc2C(=O)c2c1ccc(O)c2O

Compound: O=C1c2cccc(O)c2C(=O)c2c(O)cc(CO)cc21 [ALOE-EMODIN]
IC50 [1]: > 100 µM

IC50 [1]: 22 µM
Compound: CCOc1cccc2c1C(=O)c1ccc(C(=O)O)cc1C2=O

IC50 [1]: 10 µM
Compound: O=C(O)c1ccc2c(=O)c3c(Cl)cccc3oc2c1

IC50 [1]: 13 µM
Compound: O=C(O)c1ccc2oc3c(Cl)cccc3c(=O)c2c1

IC50 [1]: > 100 µM
Compound: O=C1c2ccc(O)c(O)c2C(=O)c2c(O)ccc(O)c21 [QUINALIZARIN]

IC50 [1]: > 100 µM
Compound: Oc1ccc(O)c2c(O)c3ccccc3c(O)c12

IC50 [1]: > 100 µM
Compound: O=C1c2ccccc2C(=O)c2c(O)ccc(O)c21 [QUINIZARIN]

IC50 [1]: 24 µM
Compound: O=C(O)c1cc(F)c2c(c1)C(=O)c1ccccc1C2=O

IC50 [1]: 7.7 µM
Compound: O=C(O)c1ccc2c(=O)c3cccc(Cl)c3oc2c1

Compound: CC(C)=CCc1c(O)cc2oc3cc(O)c(O)c(CC=C(C)C)c3c(=O)c2c1O
IC50 [1]: 10 µM

IC50 [1]: 28 µM
Compound: O=C(O)c1ccc2c(c1)C(=O)c1ccccc1C2=O

IC50 [1]: 6.5 µM | Activity [2]: Active | remaining at 0.5 h, 1 µM [3]: 88% | remaining at 0.5 h, 1 µM [4]: 88% | solubility at 4 h [5]: 2 µM (≈ 0.508 µg/mL) | solubility at 4 h [6]: > 100 µM | Papp at 4 h, 10 µM [7]: 18 ×10⁻⁶ cm/s | CLint scaled at 1 µM [8]: 35.7 mL/min/kg | fraction unbound at 4 h, 1 µM [9]: 0.0073 | Cmax [10]: 19200 ng/mL | half-life [11]: 2.4 h | AUC(0-inf) [12]: 7520 ng·h/mL | clearance [13]: 2.22 mL/min/kg | Vd [14]: 0.148 L/kg | bioavailability [15]: 34.9% | Cmax [16]: 476 ng/mL | Tmax [17]: 0.25 h | half-life [18]: 4.4 h | AUC(0-inf) [19]: 2620 ng·h/mL
Compound: Cc1cc(C(=O)O)cc2c(=O)c3ccccc3oc12

Activity [2]: Active | remaining at 0.5 h, 1 µM [3]: 88% | remaining at 0.5 h, 1 µM [4]: 88% | solubility at 4 h [5]: 0.088 µM (≈ 0.0271 µg/mL) | solubility at 4 h [6]: > 100 µM | Papp at 4 h, 10 µM [7]: > 50 ×10⁻⁶ cm/s | CLint scaled at 1 µM [8]: 38.7 mL/min/kg | fraction unbound at 4 h, 1 µM [9]: 0.0051 | Cmax [20]: 537 ng/mL | half-life [21]: 12 h | AUC(0-inf) [22]: 4330 ng·h/mL | clearance [23]: 0.383 mL/min/kg | Vd [24]: 0.375 L/kg | AUC(0-t) [25]: 1710 ng·h/mL | bioavailability [26]: 55.8% | Cmax [27]: 163 ng/mL | Tmax [28]: 8 h | AUC(0-t) [29]: 956 ng·h/mL
Compound: O=C(O)c1ccc2nc(-c3cc(Cl)cc(Cl)c3)oc2c1

IC50 [1]: > 100 µM
Compound: O=C1c2cccc(O)c2C(=O)c2c(O)cccc21 [DANTHRON]

IC50 [1]: 12 µM
Compound: O=C(O)c1cc(O)c2c(c1)C(=O)c1cccc(O)c1C2=O [RHEIN]

IC50 [1]: > 100 µM
Compound: Cc1cc(O)c2c(c1)C(=O)c1cccc(O)c1C2=O [CHRYSOPHANOL]

IC50 [1]: > 100 µM
Compound: O=C1c2ccccc2C(=O)c2c1ccc(O)c2O [ATHRAQUINONES A]

IC50 [1]: > 100 µM
Compound: O=C1c2cccc(O)c2C(=O)c2cccc(O)c21 [ANTHRARUFIN]

IC50 [1]: 9.1 µM
Compound: O=C(O)c1cc(Cl)c2oc3c(Cl)cccc3c(=O)c2c1

IC50 [1]: > 100 µM
Compound: Cc1ccc2oc3ccccc3c(=O)c2c1
